Test results published in ChEMBL document CHEMBL1124493, “Synthesis and tumor uptake of 5-82Br- and 5-131I-labeled 5-halo-1-(2-fluoro-2-deoxy-beta-D-ribofuranosyl)uracils” (J Med Chem, 1989).

Experiments:
Mus musculus [1] = test: Biodistribution of intravenously injected [131I]-labeled compound in blood of BDF1 female mice bearing subcutaneous Lewis lung carcinoma after 8 hours; assay type: ADME, organism-based; conditions: in vivo, iv
Summary of the method: (§1)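 Female BDF1 mice bearing subcutaneous Lewis lung carcinoma received a single intravenous dose of 0.5-1.8 μg of the 131I-labeled nucleoside (55-110 kBq). They were sacrificed at set times, and tissues were weighed wet and γ-counted. Activity is expressed as percent of injected dose per gram of wet tissue, given as mean ± standard deviation for six animals.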

Mus musculus [2] = test: Biodistribution of intravenously injected [131I]-labeled compound in lung of BDF1 female mice bearing subcutaneous Lewis lung carcinoma after 0.5 hours; assay type: ADME, organism-based; conditions: in vivo, iv; summary of the method: as §1
Mus musculus [3] = organism: Mus musculus; test: Urinary [131I]5-iodouracil observed in BDF1 female mice bearing lewis lung tumor after 24 hr of injected [131I]-compound; assay type: functional, tissue-based; conditions: Urine
Mus musculus [4] = test: Biodistribution of intravenously injected [131I]-labeled compound in tumor of BDF1 female mice bearing subcutaneous Lewis lung carcinoma after 0.50 hours; assay type: ADME, organism-based; conditions: in vivo, iv, 0.5 h
Summary of the method: (§2)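 Female BDF1 mice with subcutaneous Lewis lung carcinoma given i.v. 0.5-1.8 μg of 131I-labeled nucleoside (55-110 kBq). Killed at set times. Tissues weighed wet and γ-counted. Radioactivity expressed as percent injected dose per gram wet tissue, mean ± SD of six animals.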

Mus musculus [5] = organism: Mus musculus; test: Other urinary compounds observed in BDF1 female mice bearing lewis lung tumor after 6-7 hr of injected [131I]-compound; assay type: functional, tissue-based; conditions: Urine
Mus musculus [6] = organism: Mus musculus; test: Urinary [131I]5-iodouracil observed in BDF1 female mice bearing lewis lung tumor after 0-0.5 hr of injected [131I]-compound; assay type: functional, tissue-based; conditions: Urine
Mus musculus [7] = test: Biodistribution of intravenously injected [131I]-labeled compound in skin of BDF1 female mice bearing subcutaneous Lewis lung carcinoma after 1 hours; assay type: ADME, organism-based, Zone of skin; conditions: in vivo, iv; summary of the method: as §2
Mus musculus [8] = test: Biodistribution of intravenously injected [131I]-labeled compound in kidney of BDF1 female mice bearing subcutaneous Lewis lung carcinoma after 24 hours; assay type: ADME, organism-based; conditions: in vivo, iv; summary of the method: as §1
Mus musculus [9] = test: Biodistribution of intravenously injected [131I]-labeled compound in liver of BDF1 female mice bearing subcutaneous Lewis lung carcinoma after 8 hours; assay type: ADME, organism-based; conditions: in vivo, iv; summary of the method: as §1
Mus musculus [10] = test: Biodistribution of intravenously injected [131I]-labeled compound in lung of BDF1 female mice bearing subcutaneous Lewis lung carcinoma after 8 hours; assay type: ADME, organism-based; conditions: in vivo, iv; summary of the method: as §1
Mus musculus [11] = organism: Mus musculus; test: Urinary [131I]- compound observed in BDF1 female mice bearing lewis lung tumor after 2-3 hr of injected [131I]-compound; assay type: functional, tissue-based; conditions: Urine
Mus musculus [12] = test: Biodistribution of intravenously injected [131I]-labeled compound in liver of BDF1 female mice bearing subcutaneous Lewis lung carcinoma after 0.50 hours; assay type: ADME, organism-based; conditions: in vivo, iv, 0.5 h; summary of the method: as §1
Mus musculus [13] = test: Biodistribution of intravenously injected [131I]-labeled compound in muscle of BDF1 female mice bearing subcutaneous Lewis lung carcinoma after 24 hours; assay type: ADME, organism-based, Muscle tissue; conditions: in vivo, iv; summary of the method: as §2
Mus musculus [14] = organism: Mus musculus; test: Other urinary compounds observed in BDF1 female mice bearing lewis lung tumor after 2-3 hr of injected [131I]-compound; assay type: functional, tissue-based; conditions: Urine
Mus musculus [15] = test: Biodistribution of intravenously injected [131I]-labeled compound in gut of BDF1 female mice bearing subcutaneous Lewis lung carcinoma after 4 hours; assay type: ADME, organism-based; conditions: in vivo, iv; summary of the method: as §1
Mus musculus [16] = test: Biodistribution of intravenously injected [131I]-labeled compound in kidney of BDF1 female mice bearing subcutaneous Lewis lung carcinoma after 2 hours; assay type: ADME, organism-based; conditions: in vivo, iv; summary of the method: as §1
Mus musculus [17] = test: Biodistribution of intravenously injected [131I]-labeled compound in heart of BDF1 female mice bearing subcutaneous Lewis lung carcinoma after 24 hours; assay type: ADME, organism-based; conditions: in vivo, iv; summary of the method: as §1
Mus musculus [18] = organism: Mus musculus; test: Other urinary compounds observed in BDF1 female mice bearing lewis lung tumor after 0-0.5 hr of injected [131I]-compound; assay type: functional, tissue-based; conditions: Urine
Mus musculus [19] = organism: Mus musculus; test: Inhibition constant for influx competition with [6-3H]thymidine in mouse erythrocytes; assay type: functional
Summary of the method: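 Freshly harvested mouse erythrocytes were exposed to various concentrations of test nucleoside and [6-3H]thymidine, and zero-trans thymidine influx was measured. Extracellular [6-3H]thymidine was measured over time by liquid scintillation counting of aliquots. The Ki for competition at the nucleoside transporter was derived by previously described methods.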

Mus musculus [20] = test: Biodistribution of intravenously injected [131I]-labeled compound in bone of BDF1 female mice bearing subcutaneous Lewis lung carcinoma after 24 hours; assay type: ADME, organism-based, Bone element; conditions: in vivo, iv; summary of the method: as §1
Mus musculus [21] = test: Biodistribution of intravenously injected [131I]-labeled compound in heart of BDF1 female mice bearing subcutaneous Lewis lung carcinoma after 2 hours; assay type: ADME, organism-based; conditions: in vivo, iv; summary of the method: as §1
Mus musculus [22] = test: Biodistribution of intravenously injected [131I]-labeled compound in muscle of BDF1 female mice bearing subcutaneous Lewis lung carcinoma after 8 hours; assay type: ADME, organism-based, Muscle tissue; conditions: in vivo, iv; summary of the method: as §2
Mus musculus [23] = test: Biodistribution of intravenously injected [131I]-labeled compound in stomach of BDF1 female mice bearing subcutaneous Lewis lung carcinoma after 0.25 hours; assay type: ADME, organism-based; conditions: in vivo, iv; summary of the method: as §2
Mus musculus [24] = test: Biodistribution of intravenously injected [82Br]-labeled compound in lung of BDF1 female mice bearing subcutaneous Lewis lung carcinoma after 2 hours; assay type: ADME, organism-based; conditions: in vivo, iv
Summary of the method: (§3)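 Female BDF1 mice with subcutaneous Lewis lung carcinoma given an iv injection of [82Br]-labelled nucleoside, 47-130 μg carrying 20-60 kBq 82Br. Tissues were excised, weighed wet and γ-counted. Values are percent injected dose per gram of wet tissue, mean ± standard deviation of six animals, with organ-to-tumour ratios derived.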

Mus musculus [25] = test: Biodistribution of intravenously injected [82Br]-labeled compound in blood of BDF1 female mice bearing subcutaneous Lewis lung carcinoma after 4 hours; assay type: ADME, organism-based; conditions: in vivo, iv
Summary of the method: (§4)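 82Br-labeled nucleoside given intravenously to female BDF1 mice bearing subcutaneous Lewis lung carcinoma, at 47-130 μg carrying 20-60 kBq. Mice sacrificed at each time point. Wet-weighed tissues γ-counted. Values are percent injected dose per gram wet tissue, mean ± SD, n = 6.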

Mus musculus [26] = test: Biodistribution of intravenously injected [82Br]-labeled compound in stomach of BDF1 female mice bearing subcutaneous Lewis lung carcinoma after 1 hours; assay type: ADME, organism-based; conditions: in vivo, iv
Mus musculus [27] = test: Biodistribution of intravenously injected [82Br]-labeled compound in blood of BDF1 female mice bearing subcutaneous Lewis lung carcinoma after 8 hours; assay type: ADME, organism-based; conditions: in vivo, iv; summary of the method: as §4
Mus musculus [28] = test: Biodistribution of intravenously injected [82Br]-labeled compound in stomach of BDF1 female mice bearing subcutaneous Lewis lung carcinoma after 2 hours; assay type: ADME, organism-based; conditions: in vivo, iv
Mus musculus [29] = test: Biodistribution of intravenously injected [82Br]-labeled compound in bone of BDF1 female mice bearing subcutaneous Lewis lung carcinoma after 0.25 hours; assay type: ADME, organism-based, Bone element; conditions: in vivo, iv; summary of the method: as §4
Mus musculus [30] = test: Biodistribution of intravenously injected [82Br]-labeled compound in tumor of BDF1 female mice bearing subcutaneous Lewis lung carcinoma after 4 hr; assay type: ADME, organism-based; conditions: in vivo, iv
Mus musculus [31] = test: Biodistribution of intravenously injected [82Br]-labeled compound in blood of BDF1 female mice bearing subcutaneous Lewis lung carcinoma after 0.50 hours; assay type: ADME, organism-based; conditions: in vivo, iv, 0.5 h; summary of the method: as §4
Mus musculus [32] = test: Biodistribution of intravenously injected [82Br]-labeled compound in gut of BDF1 female mice bearing subcutaneous Lewis lung carcinoma after 8 hours; assay type: ADME, organism-based; conditions: in vivo, iv; summary of the method: as §3
Mus musculus [33] = test: Biodistribution of intravenously injected [82Br]-labeled compound in tumor of BDF1 female mice bearing subcutaneous Lewis lung carcinoma after 2 hours; assay type: ADME, organism-based; conditions: in vivo, iv
Mus musculus [34] = test: Biodistribution of intravenously injected [82Br]-labeled compound in muscle of BDF1 female mice bearing subcutaneous Lewis lung carcinoma after 24 hours; assay type: ADME, organism-based, Muscle tissue; conditions: in vivo, iv; summary of the method: as §3
Mus musculus [35] = test: Biodistribution of intravenously injected [82Br]-labeled compound in heart of BDF1 female mice bearing subcutaneous Lewis lung carcinoma after 24 hours; assay type: ADME, organism-based; conditions: in vivo, iv; summary of the method: as §3
Mus musculus [36] = test: Biodistribution of intravenously injected [82Br]-labeled compound in tumor of BDF1 female mice bearing subcutaneous Lewis lung carcinoma after 8 hours; assay type: ADME, organism-based; conditions: in vivo, iv
Mus musculus [37] = test: Biodistribution of intravenously injected [82Br]-labeled compound in spleen of BDF1 female mice bearing subcutaneous Lewis lung carcinoma after 8 hours; assay type: ADME, organism-based; conditions: in vivo, iv

O=c1[nH]c(=O)n([C@@H]2O[C@H](CO)[C@@H](O)[C@H]2F)cc1I
Injected dose/g (Mus musculus [1]): 4.1% | Injected dose/g (Mus musculus [2]): 7.5% | Radioactive constituents (Mus musculus [3]): 0% | Injected dose/g (Mus musculus [4]): 3.7% | Radioactive constituents (Mus musculus [5]): 0% | Radioactive constituents (Mus musculus [6]): 1.8% | Injected dose/g (Mus musculus [7]): 5% | Injected dose/g (Mus musculus [8]): 0.14% | Injected dose/g (Mus musculus [9]): 1.4% | Injected dose/g (Mus musculus [10]): 2.6% | Radioactive constituents (Mus musculus [11]): 82.8% | Injected dose/g (Mus musculus [12]): 4.6% | Injected dose/g (Mus musculus [13]): 0.03% | Radioactive constituents (Mus musculus [14]): 3.5% | Injected dose/g (Mus musculus [15]): 2.1% | Injected dose/g (Mus musculus [16]): 8.5% | Injected dose/g (Mus musculus [17]): 0.1% | Radioactive constituents (Mus musculus [18]): 2.6% | Ki (Mus musculus [19]): 410 µM | Injected dose/g (Mus musculus [20]): 0.07% | Injected dose/g (Mus musculus [21]): 5.7% | Injected dose/g (Mus musculus [22]): 0.7% | Injected dose/g (Mus musculus [23]): 3.7%

O=c1[nH]c(=O)n([C@H]2O[C@@H](CO)[C@H](O)[C@H]2F)cc1Br
Injected dose/g (Mus musculus [24]): 0.54% | Injected dose/g (Mus musculus [25]): 0.6% | Injected dose/g (Mus musculus [26]): 0.5% | Injected dose/g (Mus musculus [27]): 0.72% | Injected dose/g (Mus musculus [28]): 0.52% | Injected dose/g (Mus musculus [29]): 0.52% | Injected dose/g (Mus musculus [30]): 0.37% | Injected dose/g (Mus musculus [31]): 1.36% | Injected dose/g (Mus musculus [32]): 0.33% | Injected dose/g (Mus musculus [33]): 0.57% | Injected dose/g (Mus musculus [34]): 0.09% | Injected dose/g (Mus musculus [35]): 0.48% | Ki (Mus musculus [19]): 390 µM | Injected dose/g (Mus musculus [36]): 0.46% | Injected dose/g (Mus musculus [37]): 0.34%
